Measured values published in paper PMC6606825 (Journal of Ginseng Research, 2018).

Assay: Pharmacokinetics of CK and its metabolite 20
Assay type: in vivo, healthy Chinese volunteers
Settings: mean (SD)
In short: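 Healthy adults given one oral tablet dose fasting (overnight, or 10 h in a crossover food-effect arm); 30 subjects from the 100/200/400 mg groups were pooled with 24 from 200 mg fasting periods. Plasma was stored at −70°C, extracted with MTBE plus internal standards and assayed by LC-MS/MS. Cmax was observed and AUClast calculated by linear trapezoid, each divided by dose. The metabolite/parent ratio was also calculated. Genotyping used Sequenom MassARRAY, and log-transformed values were compared by one-way ANOVA.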

[1] = ABCG2 rs3114018 AA (first line)
[2] = ABCG2 rs3114018 AA (third line)

In the case of CC(C)=CCC[C@](C)(O)[C@H]1CC[C@]2(C)[C@@H]1[C@H](O)C[C@@H]1[C@@]3(C)CC[C@H](O)C(C)(C)[C@@H]3CC[C@]12C [20(S)-PPD, 20(S)-protopanaxadiol], the “Ratio 20(S)-PPD/CK Cmax/D” value (ABCG2 rs2725248 CC) is reported as 0.74 (0.83) %, the “20(S)-PPD AUClast/D” value [1] is reported as 0.91 (0.71) and the “20(S)-PPD Cmax/D” value [1] is reported as 0.03 (0.02). For the same molecule, the “Ratio 20(S)-PPD/CK AUClast/D” value [1] was 4.78 (4.26) %, the “Ratio 20(S)-PPD/CK Cmax/D” value [1] was 0.96 (0.87) % and the “20(S)-PPD AUClast/D” value [2] was 0.88 (0.92). The “20(S)-PPD Cmax/D” value [2] was 0.03 (0.03), the “Ratio 20(S)-PPD/CK AUClast/D” value [2] was 5.73 (8.96) % and the “Ratio 20(S)-PPD/CK Cmax/D” value [2] was 1.25 (1.73) %. For the same molecule, the “20(S)-PPD AUClast/D” value (ABCG2 rs3114018 CA) was 0.80 (0.73), the “20(S)-PPD Cmax/D” value (ABCG2 rs3114018 CA) was 0.03 (0.03) and the “Ratio 20(S)-PPD/CK AUClast/D” value (ABCG2 rs3114018 CA) was 3.46 (4.62) %. For the same molecule, the “Ratio 20(S)-PPD/CK Cmax/D” value (ABCG2 rs3114018 CA) was 1.17 (1.94) %, the “20(S)-PPD AUClast/D” value (ABCG2 rs6857600 CC) was 0.89 (0.83) and the “20(S)-PPD Cmax/D” value (ABCG2 rs6857600 CC) was 0.03 (0.03). The “Ratio 20(S)-PPD/CK AUClast/D” value (ABCG2 rs6857600 CC) was 4.61 (6.81) %, the “Ratio 20(S)-PPD/CK Cmax/D” value (ABCG2 rs6857600 CC) was 1.26 (1.91) % and the “20(S)-PPD AUClast/D” value (ABCG2 rs6857600 TC) was 0.65 (0.64). For the same molecule, the “20(S)-PPD Cmax/D” value (ABCG2 rs6857600 TC) was 0.02 (0.02), the “Ratio 20(S)-PPD/CK AUClast/D” value (ABCG2 rs6857600 TC) was 2.91 (3.24) % and the “Ratio 20(S)-PPD/CK Cmax/D” value (ABCG2 rs6857600 TC) was 0.75 (0.80) %. The “20(S)-PPD AUClast/D” value (ABCG2 rs6857600 TT) was 0.48 (0.53), the “20(S)-PPD Cmax/D” value (ABCG2 rs6857600 TT) was 0.02 (0.02) and the “Ratio 20(S)-PPD/CK AUClast/D” value (ABCG2 rs6857600 TT) was 4.27 (5.76) %. The “Ratio 20(S)-PPD/CK Cmax/D” value (ABCG2 rs6857600 TT) was 0.95 (1.30) %, the “20(S)-PPD AUClast/D” value (ABCG2 rs12505410 GG) was 0.92 (0.62) and the “20(S)-PPD Cmax/D” value (ABCG2 rs12505410 GG) was 0.03 (0.02). The “Ratio 20(S)-PPD/CK AUClast/D” value (ABCG2 rs12505410 GG) was 3.61 (2.83) %, the “Ratio 20(S)-PPD/CK Cmax/D” value (ABCG2 rs12505410 GG) was 0.90 (0.55) % and the “20(S)-PPD AUClast/D” value (ABCG2 rs12505410 GT) was 1.00 (0.74). For the same molecule, the “Ratio 20(S)-PPD/CK AUClast/D” value (ABCG2 rs12505410 GT) was 4.63 (5.21) %, the “Ratio 20(S)-PPD/CK Cmax/D” value (ABCG2 rs12505410 GT) was 1.36 (2.02) % and the “20(S)-PPD AUClast/D” value (ABCG2 rs12505410 TT) was 0.63 (0.82). For the same molecule, the “20(S)-PPD Cmax/D” value (ABCG2 rs12505410 TT) was 0.02 (0.03), the “Ratio 20(S)-PPD/CK AUClast/D” value (ABCG2 rs12505410 TT) was 4.03 (7.68) % and the “Ratio 20(S)-PPD/CK Cmax/D” value (ABCG2 rs12505410 TT) was 0.97 (1.54) %. For the same molecule, the “20(S)-PPD AUClast/D” value (ABCG2 rs17731799 GG) was 0.91 (0.71), the “20(S)-PPD Cmax/D” value (ABCG2 rs17731799 GG) was 0.03 (0.02) and the “Ratio 20(S)-PPD/CK AUClast/D” value (ABCG2 rs17731799 GG) was 4.78 (4.26) %. The “Ratio 20(S)-PPD/CK Cmax/D” value (ABCG2 rs17731799 GG) was 0.96 (0.87) %, the “20(S)-PPD AUClast/D” value (ABCG2 rs17731799 GT) was 0.82 (0.77) and the “20(S)-PPD Cmax/D” value (ABCG2 rs17731799 GT) was 0.03 (0.03). For the same molecule, the “Ratio 20(S)-PPD/CK AUClast/D” value (ABCG2 rs17731799 GT) was 3.65 (5.14) %, the “Ratio 20(S)-PPD/CK Cmax/D” value (ABCG2 rs17731799 GT) was 1.28 (2.16) % and the “20(S)-PPD AUClast/D” value (ABCG2 rs17731799 TT) was 0.80 (0.85). For the same molecule, the “20(S)-PPD Cmax/D” value (ABCG2 rs17731799 TT) was 0.03 (0.03), the “Ratio 20(S)-PPD/CK AUClast/D” value (ABCG2 rs17731799 TT) was 4.76 (7.86) % and the “Ratio 20(S)-PPD/CK Cmax/D” value (ABCG2 rs17731799 TT) was 1.08 (1.53) %. For the same molecule, the “20(S)-PPD AUClast/D” value (CFTR rs213950 AG) was 0.91 (0.99), the “20(S)-PPD Cmax/D” value (CFTR rs213950 AG) was 0.03 (0.04) and the “Ratio 20(S)-PPD/CK AUClast/D” value (CFTR rs213950 AG) was 4.96 (7.34) %. The “Ratio 20(S)-PPD/CK Cmax/D” value (CFTR rs213950 AG) was 1.45 (2.26) %, the “20(S)-PPD AUClast/D” value (CFTR rs213950 GG) was 0.64 (0.54) and the “20(S)-PPD Cmax/D” value (CFTR rs213950 GG) was 0.02 (0.02). The “Ratio 20(S)-PPD/CK AUClast/D” value (CFTR rs213950 GG) was 2.67 (3.18) %, the “Ratio 20(S)-PPD/CK Cmax/D” value (CFTR rs213950 GG) was 0.64 (0.66) % and the “20(S)-PPD AUClast/D” value (CFTR rs213968 CC) was 0.64 (0.55). The “20(S)-PPD Cmax/D” value (CFTR rs213968 CC) was 0.02 (0.02), the “Ratio 20(S)-PPD/CK AUClast/D” value (CFTR rs213968 CC) was 2.81 (3.33) % and the “Ratio 20(S)-PPD/CK Cmax/D” value (CFTR rs213968 CC) was 0.65 (0.69) %. The “20(S)-PPD AUClast/D” value (CFTR rs213968 CT) was 0.90 (0.98), the “20(S)-PPD Cmax/D” value (CFTR rs213968 CT) was 0.03 (0.04) and the “Ratio 20(S)-PPD/CK AUClast/D” value (CFTR rs213968 CT) was 4.70 (7.26) %. The “Ratio 20(S)-PPD/CK Cmax/D” value (CFTR rs213968 CT) was 1.40 (2.23) %, the “20(S)-PPD AUClast/D” value (CFTR rs213968 TT) was 0.97 (0.49) and the “20(S)-PPD Cmax/D” value (CFTR rs213968 TT) was 0.04 (0.02). The “Ratio 20(S)-PPD/CK AUClast/D” value (CFTR rs213968 TT) was 5.87 (7.37) %, the “Ratio 20(S)-PPD/CK Cmax/D” value (CFTR rs213968 TT) was 1.40 (1.51) % and the “20(S)-PPD AUClast/D” value (CFTR rs213976 GG) was 1.12 (0.43). The “20(S)-PPD Cmax/D” value (CFTR rs213976 GG) was 0.04 (0.02), the “Ratio 20(S)-PPD/CK AUClast/D” value (CFTR rs213976 GG) was 7.39 (8.42) % and the “Ratio 20(S)-PPD/CK Cmax/D” value (CFTR rs213976 GG) was 1.68 (1.73) %. The “20(S)-PPD AUClast/D” value (CFTR rs213976 GT) was 0.83 (0.78), the “20(S)-PPD Cmax/D” value (CFTR rs213976 GT) was 0.03 (0.03) and the “Ratio 20(S)-PPD/CK AUClast/D” value (CFTR rs213976 GT) was 4.01 (4.96) %. The “Ratio 20(S)-PPD/CK Cmax/D” value (CFTR rs213976 GT) was 1.32 (2.08) %, the “20(S)-PPD AUClast/D” value (CFTR rs213976 TT) was 0.74 (0.87) and the “20(S)-PPD Cmax/D” value (CFTR rs213976 TT) was 0.02 (0.03). For the same molecule, the “Ratio 20(S)-PPD/CK AUClast/D” value (CFTR rs213976 TT) was 3.63 (6.72) %, the “Ratio 20(S)-PPD/CK Cmax/D” value (CFTR rs213976 TT) was 0.81 (1.29) % and the “20(S)-PPD AUClast/D” value (CFTR rs1042077 GG) was 0.97 (0.49). The “20(S)-PPD Cmax/D” value (CFTR rs1042077 GG) was 0.04 (0.02), the “Ratio 20(S)-PPD/CK AUClast/D” value (CFTR rs1042077 GG) was 5.87 (7.37) % and the “Ratio 20(S)-PPD/CK Cmax/D” value (CFTR rs1042077 GG) was 1.40 (1.51) %. The “20(S)-PPD AUClast/D” value (CFTR rs1042077 GT) was 0.92 (0.99), the “20(S)-PPD Cmax/D” value (CFTR rs1042077 GT) was 0.03 (0.04) and the “Ratio 20(S)-PPD/CK AUClast/D” value (CFTR rs1042077 GT) was 4.85 (7.37) %. The “Ratio 20(S)-PPD/CK Cmax/D” value (CFTR rs1042077 GT) was 1.44 (2.26) %, the “20(S)-PPD AUClast/D” value (CFTR rs1042077 TT) was 0.68 (0.55) and the “20(S)-PPD Cmax/D” value (CFTR rs1042077 TT) was 0.02 (0.02). The “Ratio 20(S)-PPD/CK AUClast/D” value (CFTR rs1042077 TT) was 2.95 (3.37) %, the “Ratio 20(S)-PPD/CK Cmax/D” value (CFTR rs1042077 TT) was 0.68 (0.70) % and the “20(S)-PPD AUClast/D” value (CFTR rs2106155 AA) was 1.09 (0.41). For the same molecule, the “20(S)-PPD Cmax/D” value (CFTR rs2106155 AA) was 0.04 (0.02), the “Ratio 20(S)-PPD/CK AUClast/D” value (CFTR rs2106155 AA) was 7.22 (7.81) % and the “Ratio 20(S)-PPD/CK Cmax/D” value (CFTR rs2106155 AA) was 1.67 (1.60) %. The “20(S)-PPD AUClast/D” value (CFTR rs2106155 CA) was 0.88 (0.82), the “20(S)-PPD Cmax/D” value (CFTR rs2106155 CA) was 0.04 (0.03) and the “Ratio 20(S)-PPD/CK AUClast/D” value (CFTR rs2106155 CA) was 4.03 (5.36) %. For the same molecule, the “Ratio 20(S)-PPD/CK Cmax/D” value (CFTR rs2106155 CA) was 1.39 (2.26) %.
